High-throughput results (PubChem)
Hep lipid drop = modulators of hepatic lipid droplet formation; actives 0.4% (n = 240,000); inhibition, % at 6.5 µM; AID 1656; AML12 mouse hepatocytes, oleate lipid droplets, BODIPY imaging;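 active = lipid droplet intensity inhibited by at least 50%, with more than 500 cells counted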
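Assay system: AML12 mouse liver cells | Compound: 6.5 µM single-point dosing | Schedule: Overnight exposure | Technique: Fluorescence imaging, 20x objective, two fields per well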
RGS4 pot = potentiators or activators of RGS4 | HEK293 M3R/inducible RGS4, carbachol calcium flux Fluo4; active compounds read low | B-score at 10 µM | AID 463111 | actives 0.92% (n = 310,000);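 active = B-score of the integrated calcium signal more than 4 SD below the library mean, with starting fluorescence not abnormally high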;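 note: negative B-score means reduced calcium response which marks RGS4 activation or potentiation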
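Assay system: Inducible-RGS4 HEK293 cells carrying M3 receptor | Schedule: Compound preincubation 20 min at room temperature before agonist | Signal: Kinetic calcium fluorescence imaging with Fluo4-AM dye, 2 µM | Read-out basis: B score from integrated fluorescence ratio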
RGS4 block = inhibitors of human RGS4; B-score at 10 µM; HEK293 M3R/RGS4 inducible, Fluo-4 calcium flux; active compounds read high; triggered by carbachol at its EC20; P49798; actives 0.45% (n = 310,000);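 active = B-score, a plate-corrected calcium signal, over three deviations above library mean, with baseline fluorescence within five deviations of library mean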;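 note: RGS4 expression induced by doxycycline in cells with stable M3 receptor; B-score is computed from the integrated fluorescence ratio over baseline after carbachol; higher B-score means a larger calcium signal and so more RGS4 inhibition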
Target sequence (P49798 whole entry, looked up): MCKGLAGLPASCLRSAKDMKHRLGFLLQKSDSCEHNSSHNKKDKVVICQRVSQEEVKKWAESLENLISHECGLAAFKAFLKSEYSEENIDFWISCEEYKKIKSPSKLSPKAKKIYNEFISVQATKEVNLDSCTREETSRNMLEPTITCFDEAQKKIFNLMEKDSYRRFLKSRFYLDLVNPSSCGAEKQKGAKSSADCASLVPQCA
MrgX1 antag = antagonists of human MrgX1 receptor. MRGX1-HEK293 calcium flux, Fluo-4, BAM8-22 antagonism; active compounds read low. B-score at 10 µM. actives 1.3% (n = 310,000). AID 588676;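 active = calcium-response B-score plate-corrected more than 3 library SD below zero, starting fluorescence within 5 deviations, no agonist response on first addition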;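 note: peak minus trough fluorescence over baseline after final BAM8-22 challenge near maximal dose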
Target sequence (Q96LB2 whole entry, looked up): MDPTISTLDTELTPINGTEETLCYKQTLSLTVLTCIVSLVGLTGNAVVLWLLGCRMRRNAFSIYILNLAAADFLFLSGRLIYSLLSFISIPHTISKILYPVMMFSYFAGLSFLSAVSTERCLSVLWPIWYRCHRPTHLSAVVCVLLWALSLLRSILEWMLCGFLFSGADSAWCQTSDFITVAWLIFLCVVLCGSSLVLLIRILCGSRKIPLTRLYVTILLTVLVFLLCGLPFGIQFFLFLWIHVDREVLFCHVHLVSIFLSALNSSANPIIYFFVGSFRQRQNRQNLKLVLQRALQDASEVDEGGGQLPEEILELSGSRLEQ
MrgX1 ag = human MrgX1 receptor agonism, primary screen; Q96LB2; MrgX1-HEK293 cells, Fluo-4 calcium fluorescence, agonist mode; active compounds read high; B-score at 10 µM; actives 0.44% (n = 310,000); AID 588627;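 active = calcium response B-score plate-corrected fluorescence ratio at least 3 library SD, with starting fluorescence B-score inside 5 SD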
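Material: MrgX1-expressing HEK293 cells; input: 15,000 cells per well; doses: test compound given as first of three sequential additions; schedule: overnight plating before 1 h dye loading; technique: Fluo-4 NW calcium-flux fluorescence, kinetic read; evaluation: baseline-normalised fluorescence change ratio, B-scored; control set: plate-wise positive and negative controls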
MrgX1 allo act = human MrgX1 positive allosteric modulation, primary screen; Q96LB2; MrgX1-HEK293, Fluo-4 calcium flux, FDSS; active compounds read high; B-score at 10 µM; actives 0.63% (n = 310,000);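 active = plate-corrected calcium response at least 3 library SD above typical, normal starting fluorescence, not activating the receptor alone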;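 note: compound read alongside a low EC10 to EC30 dose of BAM8-22 agonist; peak minus trough fluorescence over baseline measured at the second addition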
MrgX1 allo conf = confirmation of human MrgX1 receptor positive allosteric modulators; actives 13% (n = 1,200); shares compounds with MrgX1 allo act; MrgX1-HEK293, Fluo-4 calcium fluorescence, FDSS; AID 602413; activation (ratio percentage), % at 10 µM;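 active = ratio at least 3 SD above the weak peptide control, stable starting fluorescence, no direct agonism earlier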;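 note: compound followed by low BAM8-22 agonist challenge near EC20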
HEK293 Ca flux = counter-screen for MrgX1 antagonists: effect in parental HEK293 cells. fluorescence ratio F(max-min)/F0 at 10 µM. shares compounds with MrgX1 antag. Fluo-4 calcium fluorescence, FDSS. AID 624111. actives 2% (n = 4,000);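 active = duplicate-averaged calcium fluorescence ratio at least three times the standard deviation of buffer wells, a nonspecific response in parental cells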
HEK293 Ca counter = counter-screen for MrgX1 allosteric activators: effect in parental HEK293 cells. shares compounds with MrgX1 antag. parental HEK293 calcium flux, Fluo-4 fluorescence ratio; active compounds read high. fluorescence ratio F(max-min)/F0 at 10 µM. actives 0.4% (n = 4,000). AID 624114;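 active = calcium fluorescence ratio, averaged over duplicates, at least 3 SD of the buffer-well ratio, meaning a nonspecific response in receptor-free cells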;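 note: untransfected parental HEK293 lacking MrgX1 used as counterscreen for MrgX1 allosteric activators; fluorescence change taken during the second addition on a kinetic imager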
HEK293 Ca cntr2 = counter-screen for MrgX1 activators: effect in parental HEK293 cells. shares compounds with MrgX1 antag. Fluo-4 calcium fluorescence (FDSS); active compounds read high. fluorescence ratio F(max-min)/F0 at 10 µM. actives 8.7% (n = 4,000);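 active = calcium fluorescence ratio at least three times the spread of buffer wells, meaning a non-specific response in parental cells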
A number is an active result. A selection: hits, their analogues and other compounds. The true share with any hit is near 3.8%.

Screening CS(=O)(=O)Nc1ccccc1C(=O)Nc1ccccc1Cl returned Hep lipid drop inactive, RGS4 pot inactive, RGS4 block inactive, MrgX1 antag inactive, MrgX1 ag inactive and MrgX1 allo act inactive.
Screening Cc1ccc(C2=C/C(=C/c3cccnc3)C(=O)O2)c(C)c1 returned Hep lipid drop inactive, RGS4 pot inactive, RGS4 block inactive, MrgX1 antag inactive, MrgX1 ag inactive and MrgX1 allo act inactive.
For CC(=O)Nc1cccc(Oc2ccc3c(c2)C(=O)NC3=O)c1 the results were Hep lipid drop inactive, RGS4 pot inactive, RGS4 block inactive, MrgX1 antag inactive, MrgX1 ag inactive and MrgX1 allo act inactive.
CC(O)CNc1nc2ccccc2n1CC(=O)NC12CC3CC(CC(C3)C1)C2 (stereo not drawn) was read as Hep lipid drop inactive, RGS4 pot inactive, RGS4 block inactive, MrgX1 antag inactive, MrgX1 ag inactive, MrgX1 allo act 7.4, MrgX1 allo conf inactive, HEK293 Ca flux inactive, HEK293 Ca counter inactive and HEK293 Ca cntr2 inactive.
For CCCCn1c(SCC(=O)Nc2cc(C)on2)nnc1-c1cccs1 the results were Hep lipid drop inactive, RGS4 pot inactive, RGS4 block inactive, MrgX1 antag inactive, MrgX1 ag inactive, MrgX1 allo act 6.8, MrgX1 allo conf inactive, HEK293 Ca flux inactive, HEK293 Ca counter inactive and HEK293 Ca cntr2 inactive.
O=C(N/N=C\c1c(O)ccc2ccccc12)c1ccc(S(=O)(=O)N2CCCCC2)cc1 was read as Hep lipid drop inactive, RGS4 pot inactive, RGS4 block inactive, MrgX1 antag inactive, MrgX1 ag inactive, MrgX1 allo act 20, MrgX1 allo conf inactive, HEK293 Ca flux 0.42, HEK293 Ca counter inactive and HEK293 Ca cntr2 65.
Screening Cc1cc(-c2ccc(C)c(S(=O)(=O)NCC3CCN(Cc4ccccc4F)CC3)c2)on1 returned Hep lipid drop inactive, RGS4 pot inactive, RGS4 block inactive, MrgX1 antag inactive, MrgX1 ag inactive and MrgX1 allo act inactive.
For COc1ccccc1NC(=O)c1cc2cc(Br)ccc2cc1O the results were Hep lipid drop inactive, RGS4 pot inactive, RGS4 block inactive, MrgX1 antag inactive, MrgX1 ag inactive, MrgX1 allo act 8.38, MrgX1 allo conf 15.6%, HEK293 Ca flux inactive, HEK293 Ca counter inactive and HEK293 Ca cntr2 inactive.
For CCN1CC2=C(OC(N)=C(C#N)C2c2ccccc2)/C(=C\c2ccccc2)C1 (stereo not drawn) the results were Hep lipid drop inactive, RGS4 pot inactive, RGS4 block inactive, MrgX1 antag inactive, MrgX1 ag inactive, MrgX1 allo act 22.2, MrgX1 allo conf inactive, HEK293 Ca flux inactive, HEK293 Ca counter inactive and HEK293 Ca cntr2 inactive.
`O=C1Nc2ccc(F)cc2C12OCCO2` gave Hep lipid drop inactive, RGS4 pot inactive, RGS4 block inactive, MrgX1 antag inactive, MrgX1 ag inactive and MrgX1 allo act inactive.
For O=C(CN1C(=O)c2ccccc2C1=O)Nc1ccc(S(=O)(=O)N2CCOCC2)cc1 the results were Hep lipid drop inactive, RGS4 pot inactive, RGS4 block inactive, MrgX1 antag inactive, MrgX1 ag inactive and MrgX1 allo act inactive.
For CCN(CC)S(=O)(=O)c1cccc(NC2=NCC(C)S2)c1 (stereo not drawn) the results were Hep lipid drop inactive, RGS4 pot inactive, RGS4 block inactive, MrgX1 antag inactive, MrgX1 ag inactive, MrgX1 allo act 9.1, MrgX1 allo conf inactive, HEK293 Ca flux inactive, HEK293 Ca counter inactive and HEK293 Ca cntr2 inactive.
For NC(=S)N/N=C/c1ccc2cccc(OCc3ccccc3)c2n1 the results were Hep lipid drop inactive, RGS4 pot inactive, RGS4 block inactive, MrgX1 antag inactive, MrgX1 ag inactive and MrgX1 allo act inactive.
Screening O=C(Cn1cc(SCc2cccc(Cl)c2)c2ccccc21)N1CCOCC1 returned Hep lipid drop inactive, RGS4 pot inactive, RGS4 block inactive, MrgX1 antag inactive, MrgX1 ag inactive and MrgX1 allo act inactive.
CC(=O)c1nnn(-c2nc(N)nc(N(c3ccccc3)c3ccccc3)n2)c1C was read as RGS4 pot inactive, RGS4 block inactive, MrgX1 antag inactive, MrgX1 ag inactive, MrgX1 allo act 13, MrgX1 allo conf 16%, HEK293 Ca flux inactive, HEK293 Ca counter inactive and HEK293 Ca cntr2 inactive.
For CCc1cc(CNC(=O)c2ccc(OC3CCN(C(C)=O)CC3)c(OC)c2)on1 the results were Hep lipid drop inactive, RGS4 pot inactive, RGS4 block inactive, MrgX1 antag inactive, MrgX1 ag inactive and MrgX1 allo act inactive.
For CCOC(=O)c1ccccc1NC(=O)c1ccccc1N(C)S(C)(=O)=O the results were Hep lipid drop inactive, RGS4 pot inactive, RGS4 block inactive, MrgX1 antag inactive, MrgX1 ag inactive, MrgX1 allo act 7.24, MrgX1 allo conf 9.4%, HEK293 Ca flux inactive, HEK293 Ca counter inactive and HEK293 Ca cntr2 inactive.
For O=C(Nc1ccc(-c2csc(Nc3ccccc3)n2)cc1)c1cccc(C(F)(F)F)c1 the results were Hep lipid drop inactive, RGS4 pot inactive, RGS4 block inactive, MrgX1 antag inactive, MrgX1 ag inactive and MrgX1 allo act inactive.
COc1ccc(N2CCN(C(=O)CN(c3cccc(Br)c3)S(C)(=O)=O)CC2)cc1 was read as Hep lipid drop inactive, RGS4 pot inactive, RGS4 block inactive, MrgX1 antag inactive, MrgX1 ag inactive, MrgX1 allo act 18.5, MrgX1 allo conf 16.4%, HEK293 Ca flux inactive, HEK293 Ca counter inactive and HEK293 Ca cntr2 inactive.
Cc1ccc(C(=O)NC2(O)C(=O)c3ccccc3C2=O)cc1C was read as Hep lipid drop inactive, RGS4 pot inactive, RGS4 block inactive, MrgX1 antag inactive, MrgX1 ag inactive and MrgX1 allo act inactive.
CNc1nc(Nc2ccc(C(C)=O)cc2)nc(OC(C(F)(F)F)C(F)(F)F)n1 was read as RGS4 pot inactive, RGS4 block inactive, MrgX1 antag inactive, MrgX1 ag inactive, MrgX1 allo act 8.59, MrgX1 allo conf inactive, HEK293 Ca flux inactive, HEK293 Ca counter inactive and HEK293 Ca cntr2 inactive.
`CCN(c1cccc(C)c1)S(=O)(=O)c1ccc(-n2cccn2)cc1` gave Hep lipid drop inactive, RGS4 pot inactive, RGS4 block inactive, MrgX1 antag inactive, MrgX1 ag inactive, MrgX1 allo act 7, MrgX1 allo conf inactive, HEK293 Ca flux inactive, HEK293 Ca counter inactive and HEK293 Ca cntr2 inactive.
